What all share (type): functional
Assay [1] concerns Escherichia coli. The experiment in a line: Antibacterial activity against Escherichia coli MTCC 41 at 64 ug/ml after 16 hrs by disc diffusion method. The settings on record: MTCC 41, 16 h, read-out: IZ. The gist of the method:
(§1)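 Disc diffusion zone-of-inhibition assay. The bacterial isolate was spread evenly over the surface of an agar plate. A filter disc loaded with a known amount of compound was placed on the surface, and the compound diffused into the surrounding agar. Plates were incubated 16 h until a bacterial lawn formed, and the zone of inhibition around the disc was then assessed.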
Background: In agar diffusion tests the substance spreads into inoculated agar from a disc or well.

In assay [2] the test system is Pseudomonas putida. The experiment in a line: Antibacterial activity against Pseudomonas putida MTCC 1072 at 64 ug/ml after 16 hrs by disc diffusion method. The settings on record: MTCC 1072, 16 h, read-out: IZ. An outline of the steps:
as §1

Assay [3] relates to Escherichia coli. Put plainly: Antibacterial activity against Escherichia coli MTCC 41 after 12 to 16 hrs. The gist of the method: (§2)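 Tube broth dilution MIC. Tubes were inoculated with the bacterial strain and incubated 12–16 h. Growth was scored visually: a turbid tube means growth, a clear tube means no growth. MIC is the lowest concentration with no growth.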
Assay [4] relates to Pseudomonas putida. Put plainly: Antibacterial activity against Pseudomonas putida MTCC 1072 after 12 to 16 hrs. An outline of the steps: as §2
For assay [5], the system named is Staphylococcus aureus. The experiment in a line: Antibacterial activity against Staphylococcus aureus MTCC 1144 after 12 to 16 hrs. The gist of the method:
as §2

For assay [6], the system named is Staphylococcus aureus. Put plainly: Antibacterial activity against Staphylococcus aureus MTCC 1144 at 64 ug/ml after 16 hrs by disc diffusion method. The settings on record: MTCC 1144, 16 h, read-out: IZ. The gist of the method:
as §1

For assay [7], the system named is Escherichia coli. Put plainly: Antibacterial activity against Escherichia coli MTCC 41 at 128 ug/ml after 16 hrs by disc diffusion method. The settings on record: MTCC 41, 16 h, read-out: IZ. The gist of the method:
as §1

Assay [8] deals with Staphylococcus aureus. The experiment in a line: Antibacterial activity against Staphylococcus aureus MTCC 1144 at 128 ug/ml after 16 hrs by disc diffusion method. The settings on record: MTCC 1144, 16 h, read-out: IZ. An outline of the steps: as §1
Assay [9] concerns Pseudomonas putida. Put plainly: Antibacterial activity against Pseudomonas putida MTCC 1072 at 128 ug/ml after 16 hrs by disc diffusion method. The settings on record: MTCC 1072, 16 h, read-out: IZ. An outline of the steps:
as §1

In brackets after ≈: the same amount, converted by molar mass.

As to `CCOC(=O)C1=C(C)OC(N)=C(C#N)C1c1ccc([N+](=O)[O-])cc1` (stereo not drawn), the zone of inhibition at 64 µg/mL in the assay with Escherichia coli [1], in the assay on Pseudomonas putida [2] and in the assay on Staphylococcus aureus [6] was below 1 mm each time. Moreover, the MIC with Escherichia coli [3], in the assay on Pseudomonas putida [4] and against Staphylococcus aureus [5] was above 128 µg/mL in each case. Further, the zone of inhibition at 128 µg/mL in the assay with Escherichia coli [7], with Staphylococcus aureus [8] and in the assay with Pseudomonas putida [9] was below 1 mm throughout.

On to `CC1(C)CC(=O)C2=C(C1)OC(N)=C(C#N)C2c1ccc(Cl)cc1` (stereo not drawn), for which the zone of inhibition at 64 µg/mL in the assay with Escherichia coli [1], in the assay on Pseudomonas putida [2] and in the assay on Staphylococcus aureus [6] was above 2 mm each time. Moreover, the MIC with Escherichia coli [3], against Pseudomonas putida [4] and with Staphylococcus aureus [5] was 128 µg/mL (≈ 389 µM) each time. The zone of inhibition at 128 µg/mL in the assay on Escherichia coli [7], with Staphylococcus aureus [8] and in the assay on Pseudomonas putida [9] was above 3 mm throughout.

Turning to `Cc1ccc(C2C(C#N)=C(N)OC3=C2C(=O)CC(C)(C)C3)cc1` (stereo not drawn), the zone of inhibition at 64 µg/mL with Escherichia coli [1], in the assay with Pseudomonas putida [2] and in the assay on Staphylococcus aureus [6] was above 2 mm in each case. The MIC (commonly the smallest concentration in the dilution series that meets the test's criterion for growth inhibition) is above 128 µg/mL in the assay on Escherichia coli [3], 128 µg/mL (≈ 415 µM) with Pseudomonas putida [4] and above 128 µg/mL with Staphylococcus aureus [5]. Also, the zone of inhibition at 128 µg/mL is above 2 mm in the assay on Escherichia coli [7], above 2 mm in the assay on Staphylococcus aureus [8] and above 3 mm in the assay with Pseudomonas putida [9].

With `CC1(C)CC(=O)C2=C(C1)OC(N)=C(C#N)C2c1cccc(O)c1` (stereo not drawn), the zone of inhibition at 64 µg/mL was above 2 mm with Escherichia coli [1], above 3 mm with Pseudomonas putida [2] and above 2 mm in the assay on Staphylococcus aureus [6]. Besides, the MIC with Escherichia coli [3] is 128 µg/mL (≈ 412 µM); against Pseudomonas putida [4], 64 µg/mL (≈ 206 µM); against Staphylococcus aureus [5], above 128 µg/mL. Besides, the zone of inhibition at 128 µg/mL with Escherichia coli [7] was above 3 mm; in the assay on Staphylococcus aureus [8], above 2 mm; in the assay with Pseudomonas putida [9], above 3 mm.

For the compound `CC1(C)CC(=O)C2=C(C1)OC(N)=C(C#N)C2c1ccccc1` (stereo not drawn), the zone of inhibition at 64 µg/mL in the assay on Escherichia coli [1] is below 1 mm; in the assay with Pseudomonas putida [2], above 2 mm; in the assay on Staphylococcus aureus [6] it was below 1 mm. The MIC in the assay with Escherichia coli [3], against Pseudomonas putida [4] and in the assay on Staphylococcus aureus [5] was above 128 µg/mL in each case. Moreover, the zone of inhibition at 128 µg/mL is above 2 mm with Escherichia coli [7], below 1 mm in the assay with Staphylococcus aureus [8] and above 2 mm in the assay on Pseudomonas putida [9].

Consider `COc1ccc(C2C(C#N)=C(N)OC3=C2C(=O)CC(C)(C)C3)cc1` (stereo not drawn), for which the zone of inhibition at 64 µg/mL is above 3 mm in the assay on Escherichia coli [1], above 2 mm in the assay on Pseudomonas putida [2] and above 2 mm in the assay with Staphylococcus aureus [6]. Moreover, the MIC was 64 µg/mL (≈ 197 µM) in the assay with Escherichia coli [3], 128 µg/mL (≈ 395 µM) against Pseudomonas putida [4] and above 128 µg/mL in the assay with Staphylococcus aureus [5]. For the same compound, the zone of inhibition at 128 µg/mL in the assay with Escherichia coli [7] was above 3 mm; in the assay on Staphylococcus aureus [8] it was above 2 mm; with Pseudomonas putida [9], above 3 mm.

Turning to `CC1(C)CC(=O)C2=C(C1)OC(N)=C(C#N)C2c1cccc([N+](=O)[O-])c1` (stereo not drawn), the zone of inhibition at 64 µg/mL in the assay with Escherichia coli [1] is below 1 mm; with Pseudomonas putida [2], below 1 mm; in the assay with Staphylococcus aureus [6], above 2 mm. The MIC against Escherichia coli [3], with Pseudomonas putida [4] and in the assay with Staphylococcus aureus [5] was 128 µg/mL (≈ 377 µM) in each case. Moreover, the zone of inhibition at 128 µg/mL in the assay with Escherichia coli [7], in the assay with Staphylococcus aureus [8] and in the assay on Pseudomonas putida [9] was above 3 mm throughout.

Take `CC1(C)CC(=O)C2=C(C1)OC(N)=C(C#N)C2c1ccc([N+](=O)[O-])cc1` (stereo not drawn): the zone of inhibition at 64 µg/mL with Escherichia coli [1] was above 3 mm; in the assay on Pseudomonas putida [2], below 1 mm; in the assay on Staphylococcus aureus [6], above 3 mm. Besides, the values for the MIC against Escherichia coli [3], with Pseudomonas putida [4] and with Staphylococcus aureus [5] were 64 µg/mL (≈ 189 µM), 128 µg/mL (≈ 377 µM) and 64 µg/mL (≈ 189 µM), respectively. Besides, the zone of inhibition at 128 µg/mL with Escherichia coli [7], in the assay on Staphylococcus aureus [8] and in the assay with Pseudomonas putida [9] was above 3 mm each time.

With `CCOC(=O)C1=C(C)OC(N)=C(C#N)C1c1cccc([N+](=O)[O-])c1` (stereo not drawn), the zone of inhibition at 64 µg/mL in the assay with Escherichia coli [1], in the assay with Pseudomonas putida [2] and in the assay on Staphylococcus aureus [6] was below 1 mm each time. Besides, the MIC in the assay with Escherichia coli [3], in the assay on Pseudomonas putida [4] and against Staphylococcus aureus [5] was above 128 µg/mL in each case. The zone of inhibition at 128 µg/mL in the assay with Escherichia coli [7], in the assay with Staphylococcus aureus [8] and with Pseudomonas putida [9] was below 1 mm throughout.

For `CCOC(=O)C1=C(C)OC(N)=C(C#N)C1c1ccccc1` (stereo not drawn), the zone of inhibition at 64 µg/mL in the assay with Escherichia coli [1] was above 3 mm; in the assay on Pseudomonas putida [2], below 1 mm; with Staphylococcus aureus [6], below 1 mm. The MIC in the assay with Escherichia coli [3] turned out to be 64 µg/mL (≈ 225 µM); against Pseudomonas putida [4] it was 128 µg/mL (≈ 450 µM); with Staphylococcus aureus [5] it was 128 µg/mL (≈ 450 µM). For the same compound, the zone of inhibition at 128 µg/mL in the assay on Escherichia coli [7], in the assay with Staphylococcus aureus [8] and with Pseudomonas putida [9] was above 3 mm in each case.

Consider `CCOC(=O)C1=C(C)OC(N)=C(C#N)C1c1cccc(Cl)c1` (stereo not drawn), for which the zone of inhibition at 64 µg/mL in the assay with Escherichia coli [1], in the assay on Pseudomonas putida [2] and with Staphylococcus aureus [6] was below 1 mm each time. Moreover, the MIC with Escherichia coli [3], against Pseudomonas putida [4] and in the assay on Staphylococcus aureus [5] was 128 µg/mL (≈ 402 µM) in each case. Further, the zone of inhibition at 128 µg/mL with Escherichia coli [7], in the assay with Staphylococcus aureus [8] and with Pseudomonas putida [9] was above 3 mm in each case.

On to `CCOC(=O)C1=C(C)OC(N)=C(C#N)C1c1ccc(Cl)cc1` (stereo not drawn), for which the zone of inhibition at 64 µg/mL in the assay with Escherichia coli [1], in the assay on Pseudomonas putida [2] and in the assay on Staphylococcus aureus [6] was below 1 mm in each case. In addition, the MIC against Escherichia coli [3], against Pseudomonas putida [4] and in the assay on Staphylococcus aureus [5] was above 128 µg/mL each time. Also, the zone of inhibition at 128 µg/mL in the assay on Escherichia coli [7], in the assay on Staphylococcus aureus [8] and in the assay on Pseudomonas putida [9] was below 1 mm in each case.

Turning to `CCOC(=O)C1=C(C)OC(N)=C(C#N)C1c1ccc(C)cc1` (stereo not drawn), the zone of inhibition at 64 µg/mL in the assay on Escherichia coli [1], in the assay on Pseudomonas putida [2] and in the assay with Staphylococcus aureus [6] was below 1 mm in each case. Moreover, the MIC against Escherichia coli [3], with Pseudomonas putida [4] and in the assay on Staphylococcus aureus [5] was above 128 µg/mL each time. The zone of inhibition at 128 µg/mL in the assay on Escherichia coli [7], in the assay on Staphylococcus aureus [8] and in the assay with Pseudomonas putida [9] was below 1 mm each time.

For the compound `CCOC(=O)C1=C(C)OC(N)=C(C#N)C1c1cccc(O)c1` (stereo not drawn), the zone of inhibition at 64 µg/mL with Escherichia coli [1], in the assay on Pseudomonas putida [2] and with Staphylococcus aureus [6] was below 1 mm throughout. For the same compound, the values for the MIC against Escherichia coli [3], in the assay with Pseudomonas putida [4] and in the assay with Staphylococcus aureus [5] were above 128 µg/mL, 128 µg/mL (≈ 426 µM) and above 128 µg/mL, respectively. For the same compound, the zone of inhibition at 128 µg/mL in the assay with Escherichia coli [7] is below 1 mm; with Staphylococcus aureus [8] it was below 1 mm; with Pseudomonas putida [9], above 3 mm.

Take `CCOC(=O)C1=C(C)OC(N)=C(C#N)C1c1ccc(OC)cc1` (stereo not drawn): the zone of inhibition at 64 µg/mL in the assay with Escherichia coli [1], in the assay with Pseudomonas putida [2] and with Staphylococcus aureus [6] was below 1 mm each time. Besides, the MIC in the assay on Escherichia coli [3], in the assay with Pseudomonas putida [4] and with Staphylococcus aureus [5] was 128 µg/mL (≈ 407 µM) in each case. For the same compound, the zone of inhibition at 128 µg/mL with Escherichia coli [7], in the assay on Staphylococcus aureus [8] and with Pseudomonas putida [9] was above 3 mm each time.

As to `CC1(C)S[C@@H]2[C@H](NC(=O)[C@H](N)c3ccccc3)C(=O)N2[C@H]1C(=O)O` [AMPICILLIN], the zone of inhibition at 64 µg/mL is above 5 mm in the assay on Escherichia coli [1], 0 mm in the assay with Pseudomonas putida [2] and above 5 mm with Staphylococcus aureus [6]. Further, the MIC with Escherichia coli [3] was 16 µg/mL (≈ 45.8 µM); against Pseudomonas putida [4] it was above 256 µg/mL. Besides, the zone of inhibition at 128 µg/mL in the assay with Escherichia coli [7] was above 5 mm; in the assay with Staphylococcus aureus [8], above 5 mm; with Pseudomonas putida [9], 0 mm.

The record behind these values is ChEMBL document CHEMBL1153764, “A facile one-pot green synthesis and antibacterial activity of 2-amino-4H-pyrans and 2-amino-5-oxo-5,6,7,8-tetrahydro-4H-chromenes” (2009).
